These results are taken from ChEMBL document CHEMBL1150653, “Novel terpenoids from the formosan soft coral Cespitularia hypotentaculata” (2002).

Values after ≈ are worked out from the molar mass of the structure shown. A value given as a limit tells only on which side of the number the result lay.

Format in all cases: functional
One assay deals with A549. Kind of assay: Cytotoxicity against human A549 cells after 6 days by MTT assay. To be noted: A549, 144 h, read-out: ED50 (the source's name). A digest of the protocol: (§1)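 Human cell lines: A549 (lung adenocarcinoma) and HT-29 (colon adenocarcinoma), obtained from a culture collection. The assay follows a previously published procedure.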
(Tetrazolium dyes change colour on reduction, which living cells bring about.)

The next assay has as its system HT-29. Nature of the assay: Cytotoxicity against human HT-29 cells after 6 days by MTT assay. To be noted: HT-29, 144 h, read-out: ED50 (the source's name). A digest of the protocol:
as §1

Another assay concerns P388. Kind of assay: Cytotoxicity against mouse P388 cells after 3 days by MTT assay. To be noted: P388, 72 h, read-out: ED50 (the source's name). The method, boiled down: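 Mouse P-388 lymphocytic leukemia cells, obtained from an academic laboratory. The assay follows a previously published procedure.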

`C=C1CC[C@@H]2CCC=C(C(=O)C/C(C)=C/C(O)C1)C2(C)C` (some centres undefined) [CESPUTULARIN E]: the EC50 turned out to be 0.034 µg/mL (≈ 0.118 µM) in the assay on A549, 17.1 µg/mL (≈ 59.3 µM) in the assay on HT-29 and 4.66 µg/mL (≈ 16.2 µM) with P388.
For the molecule `C/C1=C\C[C@@H]2CCC3=C(C(=O)[C@@H]([C@@H](C)CC(=O)C1)[C@H]3O)C2(C)C` [CESPITULARIN H], the EC50 with A549 is 9.32 µg/mL (≈ 29.5 µM); with HT-29, 23.7 µg/mL (≈ 74.9 µM); with P388, greater than 50 µg/mL.
For the molecule `C=C1CC/C=C(\C)Cc2occ3c2C(C)(C)[C@H](CC1)CC3` [CESPITULARIN B], the EC50 came out at 7.96 µg/mL (≈ 28 µM) with A549, 9.25 µg/mL (≈ 32.5 µM) in the assay with HT-29 and 3.23 µg/mL (≈ 11.4 µM) in the assay on P388.
Take `C=C1CC[C@@H]2CCc3coc(c3C2(C)C)C/C(C)=C/C(O)C1` (some centres undefined) [CESPITULARIN A]: the EC50 with A549 is 8.42 µg/mL (≈ 28 µM); in the assay on HT-29, 9.76 µg/mL (≈ 32.5 µM); in the assay on P388, 3.66 µg/mL (≈ 12.2 µM).
Consider `C=C1CC/C=C(\C)[C@@H]2C(=O)C3=C(CC[C@@H](CC1)C3(C)C)[C@@H]2O` [CESPITULARIN G], for which the EC50 in the assay with A549, in the assay with HT-29 and in the assay on P388 was greater than 50 µg/mL in each case.
As to `C=C1CC[C@@H]2CCC3=C(C2(C)C)[C@@](O)(C/C(C)=C/[C@@H](O)C1)OC3=O` [CESPITULARIN D], the EC50 was greater than 50 µg/mL with A549, greater than 50 µg/mL in the assay on HT-29 and 3.86 µg/mL (≈ 11.6 µM) in the assay with P388.
Take `C=C1CC[C@@H]2CCC3=C(C(=O)[C@@H](/C(C)=C/C(O)C1)[C@H]3O)C2(C)C` (some centres undefined) [CESPITULARIN F]: the results for the EC50 in the assay on A549, in the assay on HT-29 and in the assay on P388 were 16.1 µg/mL (≈ 50.9 µM), greater than 50 µg/mL and greater than 50 µg/mL, respectively.
As for `C=C1CC/C=C(\C)C[C@@H](O)C2=C(C)CC[C@@H](CC1)C2(C)C` [CESPITULARIN C], the values for the EC50 with A549, with HT-29 and with P388 were 0.12 µg/mL (≈ 0.416 µM), 8.86 µg/mL (≈ 30.7 µM) and 0.01 µg/mL (≈ 0.0347 µM), respectively.
